Published values from different studies.
Each line is one published result; the experiments were not run side by side.
Mode: inhibitor
Dihydroorotate dehydrogenase, mitochondrial, putative: Dihydroorotate dehydrogenase, mitochondrial, putative (Plasmodium vivax, UniProt A5K1N1)
HDAC6: Protein deacetylase HDAC6 (HDAC6, Homo sapiens, UniProt Q9UBN7)
KCNH2: Voltage-gated inwardly rectifying potassium channel KCNH2 (KCNH2, Homo sapiens, UniProt Q12809)

SMILES	target	observed	technique	pH	IC50 [nM]
Cn1nc2c(=O)n(C3CC3)ncc2c1[C@](O)(c1cnc(C(F)(F)F)c(Cl)c1)C(F)(F)F	Dihydroorotate dehydrogenase, mitochondrial, putative	enzyme activity	absorbance		17
CC(C)c1cccc(OS(=O)(=O)Oc2cc(F)cc(C(=O)NO)c2)c1	HDAC6	enzyme activity	fluorescence		832
COc1cc2c(cc1OC)CC(=O)N(CCCN(C)C[C@H]1Cc3cc(OC)c(OC)cc31)CC2	Potassium/sodium hyperpolarization-activated cyclic nucleotide-gated channel 1 (Homo sapiens, UniProt O60741)	ion current			5400
CN(C)C(=O)CN1CCN(c2cnc3c(cc(C(=O)NCc4ccc(Cl)cc4)c(=O)n3CC(=O)N3CC(C)(F)C3)n2)C1=O	KCNH2	ion current	patch clamp		> 40000
Cc1cc(OS(=O)(=O)Oc2ccc(-n3ccnc3)cc2)cc(C(=O)NO)c1	HDAC6	enzyme activity	fluorescence		4750
Cn1nc2c(=O)n(C3CC3)ccc2c1[C@](O)(c1cnc(C(F)(F)F)c(Cl)c1)C(F)(F)F	Dihydroorotate dehydrogenase, mitochondrial, putative	enzyme activity	absorbance		19
CC1(F)CN(C(=O)Cn2c(=O)c(C(=O)NCc3ccc(Cl)cc3)cc3nccnc32)C1	KCNH2	ion current	patch clamp		5910
O=C(NO)c1cc(F)cc(OS(=O)(=O)Oc2ccccc2)c1	HDAC6	enzyme activity	fluorescence		77
CCOC(=O)c1nn(C)c(Cc2ccc(C(F)(F)F)nc2)c1C	Dihydroorotate dehydrogenase, mitochondrial, putative	enzyme activity	absorbance		88
COc1ccc2c(C(=S)N(C)CC(=O)O)cccc2c1C(F)(F)F	Aldo-keto reductase family 1 member B10 (AKR1B10, Homo sapiens, UniProt O60218)	enzyme activity			57
O=c1oc(-c2ccco2)nc2ccccc12	Prothrombin (F2, Homo sapiens, UniProt P00734)	enzyme activity	absorbance	pH 7.4	> 50000
O=C(NO)c1cccc(OS(=O)(=O)Oc2ccc(C(F)(F)F)cc2)c1	HDAC6	enzyme activity	fluorescence		842
CN(C)C(=O)c1cc2cnc(Nc3ccc(N4CCNCC4)cn3)nc2n1C1CCCC1	3',5'-cyclic-AMP phosphodiesterase 4D (PDE4D, Homo sapiens, UniProt Q08499)	enzyme activity	TR-FRET		> 10000
O=C(NO)c1cncc(OS(=O)(=O)Oc2ccc(C(F)(F)F)cc2)c1	HDAC6	enzyme activity	fluorescence		147
Cn1nc2c(=O)n(C3CC3)cnc2c1[C@](O)(c1cnc(C(F)(F)F)c(Cl)c1)C(F)(F)F	Dihydroorotate dehydrogenase, mitochondrial, putative	enzyme activity	absorbance		23
CC1(F)CN(C(=O)Cn2c(=O)c(C(=O)NCc3ccc(Cl)cc3)cc3nc(N4CCOC4=O)cnc32)C1	KCNH2	ion current	patch clamp		5620
CC[C@@](O)(c1cnc(C(F)(F)F)c(Cl)c1)c1c2cnn(C3CC3)c(=O)c2nn1C	Dihydroorotate dehydrogenase, mitochondrial, putative	enzyme activity	absorbance		19
COc1cccc(OS(=O)(=O)Oc2cccc(C(=O)NO)c2)c1	HDAC6	enzyme activity	fluorescence		92
